# From ChEMBL document CHEMBL2177098, “Synthesis and evaluation of novel ¹⁸F labeled 2-pyridinylbenzoxazole and 2-pyridinylbenzothiazole derivatives as ligands for positron emission tomography (PET) imaging of β-amyloid plaques” (J Med Chem, 2012)
# Assays:
# Brain = assay: Ratio of drug uptake in brain at 2 mins to drug uptake in brain at 60 mins in CD1 mouse at 10 uCi, iv; format: ADME, organism-based; details: in vivo
# Outline: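 Normal male ICR mice (5 weeks, about 20 g) received the 18F-labelled tracer in saline, 370 KBq per 100 μL, by tail-vein injection. Five mice per time point were killed at 2, 10, 30 and 60 min. Organs were weighed and gamma-counted against diluted aliquots of the injected dose to give % dose/g. The ratio is brain uptake at 2 min over brain uptake at 60 min.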
# [1] = Displacement of [125I]-IMPY from amyloid beta (1 to 42) fibrils after 2 hrs by gamma-counting analysis
# Outline: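 Competition binding with aggregated Aβ1-42 fibrils and [125I]IMPY (60000−100000 cpm/100 μL) in 0.05% BSA (1 mL total); inhibitors 10⁻⁴−10^−8.5 M in ethanol. Incubated 37 °C for 2 h, then GF/B vacuum filtration with PBS (0.02 M, pH 7.4) washes and γ counting. Three repeats; IC50 converted to Ki by Cheng−Prusoff.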
compound,measurement,setting,value
CNc1ccc(/C=C/c2ccc(OCCOCCOCC[18F])nc2)cc1 [FLORBETAPIR F 18],Ratio,Brain,3.9
same,Ki,[1],2.87 nM
